# Screening data: PubChem BioAssay, Broad Institute
# T cruzi growth-1 – T. cruzi intracellular proliferation inhibitors, primary screen, cell-based, beta-gal Tulahuen parasites, NIH3T3 host, luminescence | T. cruzi beta-gal in NIH3T3, GalScreen luminescence, 90 h | inhibition, % at 8.34 µM | 5.9% of 77,000 active;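 active means mean inhibition above about 93%, with at least 55% of replicates each passing it, limit read from the data, passing the limit was not always enough; inconclusive means only one of those two conditions holds; inactive means neither condition holds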
# IDH1 R132H inh – inhibitors of IDH1 R132H reductase, primary screen, biochemical, plate reader, single point; diaphorase/resazurin fluorescence, 60 min; inhibition, % at 10 µM; 0.18% of 70,000 active; in the data active means inhibition above about 34%; inconclusive means no clear call, values can overlap the other calls; inactive means below about 11%
# Target sequence (O75874 whole entry R132H): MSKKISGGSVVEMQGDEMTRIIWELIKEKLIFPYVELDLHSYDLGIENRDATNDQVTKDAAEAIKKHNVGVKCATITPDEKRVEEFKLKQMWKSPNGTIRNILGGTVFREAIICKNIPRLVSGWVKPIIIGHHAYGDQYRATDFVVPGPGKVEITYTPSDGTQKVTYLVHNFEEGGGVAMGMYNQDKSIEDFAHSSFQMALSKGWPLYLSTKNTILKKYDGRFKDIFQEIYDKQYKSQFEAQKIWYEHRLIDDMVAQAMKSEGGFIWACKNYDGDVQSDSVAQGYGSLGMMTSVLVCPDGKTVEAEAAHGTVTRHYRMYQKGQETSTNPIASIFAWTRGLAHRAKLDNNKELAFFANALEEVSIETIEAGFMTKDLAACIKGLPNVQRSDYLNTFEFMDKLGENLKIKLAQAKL
# GASC1 inh – inhibitors of GASC-1 (KDM4C) histone demethylase, primary screen, biochemical, single concentration HTS; Lysine-specific demethylase 4C (Homo sapiens), Q9H3R0; GST-KDM4C 2-372, H3K9me3 peptide, LANCE TR-FRET; inhibition, % at 12.5 µM; 0.15% of 96,000 active; AID 720574, 2013;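 active means mean replicate inhibition above about 25%, with at least 55% of replicates also reaching it, limit read from the data, passing the limit was not always enough; inconclusive means only one of those two conditions met; inactive means neither condition met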
#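 Test system: N-terminal GST-fused human GASC-1 (KDM4C) fragment, residues 2-372; quantity: GASC-1 enzyme at 10 nM final in reaction; dosing: single dose; schedule: 30 min demethylation and 1 h detection at room temperature; signal: LANCE TR-FRET, excitation 340 nm, emissions 618 and 671 nm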
# T cruzi growth-2 – T. cruzi intracellular proliferation inhibitors, confirmation, cell-based, NIH3T3 host, beta-gal parasite, luminescence, cherry-pick | AID 651739, 2012 | 72% of 5,600 active | T. cruzi beta-gal in NIH3T3, GalScreen luminescence, 90 h | inhibition, % at 8.35 µM | shares compounds with T cruzi growth-1;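 active means mean replicate inhibition above about 95% and at least 55% of replicates individually reaching it, limit read from the data; inconclusive means only one of the two criteria is met; inactive means neither criterion is met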
# T cruzi growth-3 – inhibitors of intracellular T. cruzi replication, confirmation, NIH3T3 host cells, beta-gal parasites, cherry-pick, set 2. T. cruzi beta-gal in NIH3T3, GalScreen luminescence, 90 h. AID 651740, 2012. 21% of 5,600 active. inhibition, % at 2.09 µM. shares compounds with T cruzi growth-1;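 active means mean inhibition above about 95%, with at least 55% of replicates also reaching it, limit read from the data; inconclusive means meets just one of the two conditions; inactive means meets neither condition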
# NIH3T3 tox – cytotoxicity in mouse NIH/3T3 fibroblasts, confirmation, cytotoxicity control for T. cruzi proliferation inhibitor project, cell-based, cherry-pick, single point; NIH/3T3 viability, CellTiter-Glo ATP luminescence, 90 h; cytotoxicity (signal decrease), % at 8.35 µM; shares compounds with T cruzi growth-1; 14% of 5,600 active;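 active means mean signal decrease across replicates above about 35% based on untreated-well scatter, with enough replicates individually passing, limit read from the data; inconclusive means no rule stated though some were filed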
# NIH3T3 tox 2 – NIH/3T3 fibroblast cytotoxicity, confirmation, cytotoxicity control, cell-based, cherry-pick, single point, set 2; shares compounds with T cruzi growth-1; NIH/3T3 viability, CellTiter-Glo ATP luminescence, 90 h; inhibition, % at 24.9 µM; 56% of 5,600 active;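 active means mean loss of cell viability signal at or above a set limit, and enough replicates individually reaching it; inconclusive means meets only the mean limit or only the replicate share; inactive means meets neither condition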
# Hits are given with their value; i = inactive; ? = inconclusive; nt = no result shown. This is one part of a sample in which hits are shown more often than they occur.
SMILES,T cruzi growth-1,IDH1 R132H inh,GASC1 inh,T cruzi growth-2,T cruzi growth-3,NIH3T3 tox,NIH3T3 tox 2
C/C=C/c1ccc([C@@H]2[C@H](CO)N[C@H]2CN(CC)C(=O)c2ccccn2)cc1,i,nt,i,nt,nt,nt,nt
Cc1noc(C)c1NC(=O)N(C)C[C@H]1OCCCC[C@H](C)Oc2ccc(NC(=O)CCC(F)(F)F)cc2C(=O)N([C@H](C)CO)C[C@@H]1C,i,i,i,nt,nt,nt,nt
Cc1cccc(-c2ccc([C@H]3[C@@H](CO)N4CCCCN(CCC(F)(F)F)C[C@@H]34)cc2)c1,?,nt,i,i,i,44.9,105.2
COc1ccc2c3c(n(C)c2c1)[C@H](CO)N(Cc1ccccc1)CC31CCN(C(=O)C2CC2)CC1,nt,nt,i,nt,nt,nt,nt
C[C@@H]1CN([C@H](C)CO)C(=O)c2cc(NS(=O)(=O)c3cccs3)ccc2O[C@H]1CN(C)Cc1ccc(C(=O)O)cc1,i,i,i,nt,nt,nt,nt
O=C(NC[C@H]1N[C@H](CO)[C@@H]1c1ccc(C2=CCCCC2)cc1)c1ccc(F)cc1,96.2,nt,i,99.7,i,i,106.5
O=C(Cc1ccncc1)N1CC[C@@H]2[C@H]1c1cc(-c3cccc(F)c3)ccc1N[C@@H]2CO,118,nt,i,107,i,i,i
Cc1noc(C)c1NC(=O)N(C)C[C@@H]1Oc2ccc(NC(=O)Nc3cccc4ccccc34)cc2C(=O)N([C@@H](C)CO)C[C@H]1C,i,i,i,nt,nt,nt,nt
COc1ccc(-c2csc(Cc3nc(-c4cc5ccccc5oc4=O)cs3)n2)cc1,nt,i,nt,nt,nt,nt,nt
O=C(NCC(F)(F)F)[C@@H]1[C@@H](CO)[C@@H]2Cn3c(cccc3=O)[C@H]1N2C(=O)C1CC1,?,nt,i,i,i,i,i
CNC[C@H]1Oc2cc(C#CC3CCCC3)ccc2S(=O)(=O)N([C@@H](C)CO)C[C@@H]1C,i,i,i,nt,nt,nt,nt
Cc1cccc(-c2ccc([C@@H]3[C@@H](CO)N4CCCCN(CCC(F)(F)F)C[C@H]34)cc2)c1,i,nt,i,nt,nt,nt,nt
C[C@H](CO)N1C[C@H](C)[C@H](CN(C)Cc2ccc(Oc3ccccc3)cc2)Oc2c(NC(=O)Nc3ccc(C(F)(F)F)cc3)cccc2C1=O,122.4,nt,i,103.0,108.2,i,105.6
Cc1noc(C)c1S(=O)(=O)Nc1ccc2c(c1)C(=O)N([C@@H](C)CO)C[C@@H](C)[C@@H](CN(C)S(=O)(=O)c1ccc(Cl)cc1)OCCCC[C@H](C)O2,i,nt,i,nt,nt,nt,nt
O=C(C[C@@H]1CC[C@H](NC(=O)C2CC2)[C@@H](CO)O1)NCc1ccccc1Cl,nt,i,i,nt,nt,nt,nt
CCC(C)C(O)C(C)(O)/C=C/C1=CC2=C(Cl)C(=O)C(C)(O)C(OC(C)=O)C2CO1 (stereo not given),nt,i,nt,nt,nt,nt,nt
CCCN(C)C[C@@H]1OCCCC[C@H](C)Oc2ccc(NC(=O)CCC(F)(F)F)cc2C(=O)N([C@H](C)CO)C[C@@H]1C,i,i,i,nt,nt,nt,nt
Cc1ccc(-c2ccc3c(c2)O[C@H](CN(C)Cc2ccncc2)[C@H](C)CN([C@H](C)CO)S3(=O)=O)cc1,108.7,52.2,nt,97.6,i,49.1,47.1
Cc1[nH]cnc1/C=N/NC(=O)c1ccccc1O,nt,i,nt,nt,nt,nt,nt
C[C@@H]1CN([C@@H](C)CO)C(=O)c2cc(C#CC3CCCC3)cnc2O[C@@H]1CN(C)S(=O)(=O)c1cccc(F)c1,104,i,i,96,i,i,75
C[C@@H]1CCCCO[C@@H](CN(C)Cc2ccc(C(F)(F)F)cc2)[C@H](C)CN([C@H](C)CO)C(=O)c2cc(NC(=O)Nc3ccc4c(c3)OCO4)ccc2O1,i,nt,i,nt,nt,nt,nt
Cc1cc(C(=O)Nc2cccc3c2O[C@H](CN(C)C)[C@@H](C)CN([C@H](C)CO)C3=O)n(C)n1,i,nt,i,nt,nt,nt,nt
NC(=S)c1cc(-c2ccccc2)c(C(F)(F)F)s1,nt,i,nt,nt,nt,nt,nt
COc1ccc(-c2ccc([C@H]3[C@H](CO)N4C(=O)CNC[C@@H]34)cc2)cc1,nt,nt,i,nt,nt,nt,nt
CC(C)C#Cc1ccc([C@@H]2[C@H](C#N)N(C(=O)C3CCC3)[C@H]2CO)cc1,?,nt,i,104,i,i,34
SMILES,T cruzi growth-1,IDH1 R132H inh,GASC1 inh,T cruzi growth-2,T cruzi growth-3,NIH3T3 tox,NIH3T3 tox 2
COc1ccc(NC(=O)N(C)C[C@H]2OCCCC[C@@H](C)Oc3ccc(NC(=O)NC(C)C)cc3C(=O)N([C@H](C)CO)C[C@H]2C)cc1,i,nt,i,nt,nt,nt,nt
Cc1cccc(-c2ccc([C@H]3[C@H](CO)N4CCCCN(CCC(F)(F)F)C[C@@H]34)cc2)c1,107.8,nt,i,?,i,i,103.9
CO[C@@H]1CN(C)C(=O)c2cc(NS(=O)(=O)CC(F)(F)F)ccc2OC[C@@H](C)N(Cc2nccs2)C[C@H]1C,i,i,i,nt,nt,nt,nt
Cc1ccc(S(=O)(=O)N(C)C[C@H]2OCCCC[C@H](C)Oc3ccc(NC(=O)Nc4ccc(F)cc4)cc3C(=O)N([C@H](C)CO)C[C@@H]2C)cc1,nt,i,i,nt,nt,nt,nt
N#C[C@@H]1[C@@H](c2ccccc2)[C@H](CO)N1C(=O)CN1CCOCC1,i,nt,i,nt,nt,nt,nt
Cc1ccc(S(=O)(=O)Nc2ccc3c(c2)C(=O)N([C@@H](C)CO)C[C@@H](C)[C@@H](CN(C)S(=O)(=O)c2c(C)noc2C)OCCCC[C@@H](C)O3)cc1,98,i,i,107,i,i,i
C/C=C/c1ccc([C@H]2[C@@H](CO)N3CCCCN(CCC(F)(F)F)C[C@@H]23)cc1,i,nt,i,nt,nt,nt,nt
COc1ccccc1NC(=O)N(C)C[C@@H]1OCc2ccccc2-c2c(n(C)c3ccccc23)C(=O)N([C@@H](C)CO)C[C@H]1C,i,nt,i,nt,nt,nt,nt
O=C(Nc1cccc(Cl)c1)N1C[C@@H]2[C@H](c3ccccc31)[C@H](CO)N2C(=O)C1CCCC1,i,nt,i,nt,nt,nt,nt
COc1ccc(NC(=O)Nc2ccc3c(c2)C(=O)N([C@@H](C)CO)C[C@@H](C)[C@H](CN(C)C(=O)Nc2ccc(C(F)(F)F)cc2)OCCCC[C@H](C)O3)cc1,?,nt,i,103,100,i,i
C[C@H](CO)N1C[C@H](C)[C@@H](CN(C)Cc2ccc3c(c2)OCO3)OCCCC[C@H](C)Oc2ccc(NC(=O)Nc3ccc(F)cc3)cc2C1=O,103,nt,i,100,i,i,43
O=C(Nc1cc(Cl)cc(Cl)c1)N[C@H]1CC[C@@H](CCNS(=O)(=O)c2cccc(F)c2)O[C@@H]1CO,?,i,i,100,i,40,81
COc1ccc(NC(=O)Nc2ccc3c(c2)CC(=O)N([C@H](C)CO)C[C@H](C)[C@H](CN(C)S(=O)(=O)c2c(C)noc2C)O3)cc1,i,i,i,nt,nt,nt,nt
